From paper PMC9293711 (Acta Pharmaceutica Sinica. B, 2022) come the findings set out here.

Where two headings read alike, the source gives them in different places.

One series deals with MCF-7/ADR cells. It is filed as cell-based, human. The conditions noted are these: after 24 h pre-incubation with non-toxic concentration of the compound. In short, it runs like this:
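Adr-resistant MCF-7/ADR cells were kept in RPMI 1640 with 10% FBS and 1000 ng/mL Adr. Cells were seeded at 5 × 10^3/well and pre-treated 24 h with the test compound at its highest non-toxic level (95% viability by 24 h CCK8 over 1.25–80 μmol/L). Adr (0–100 μmol/L) was then added for 24 h.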

In series [1] the target is T1, P-gp (Homo sapiens, UniProt P08183). Briefly: biochemical. The settings on record: Table 2, steady-state affinity model (1:1), reference FC SMALPs-MCF-7.
The target of series [2] is T1, P-gp. The conditions noted are these: for Rmax: analyte binding capacity from steady-state fit; for Kd: Table 2, steady-state affinity model (1:1), reference FC SMALPs-MCF-7.
For series [3], the target named is T1, P-gp. The settings on record: SPR screening of 50 natural products, remarkable response values.
Series [4] has as its target T1, P-gp. Briefly: Rh123 bidirectional transport experiment in MDCK-MDR1 cell monolayer. It counts as cell-based. The settings on record: MDCK-MDR1 cells, pre-incubation with the compound. In short, it runs like this: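 MDCK cells transfected with MDR1 were grown in DMEM with 10% FBS, streptomycin and penicillin, then used as monolayers on Transwell plates. Rh123 served as the P-gp substrate. Apparent permeability was measured in both directions, apical→basolateral and basolateral→apical, with efflux rate (ER) derived from these, for treated versus control monolayers (mean ± SD, n = 3).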

T1 sequence (P08183 whole entry): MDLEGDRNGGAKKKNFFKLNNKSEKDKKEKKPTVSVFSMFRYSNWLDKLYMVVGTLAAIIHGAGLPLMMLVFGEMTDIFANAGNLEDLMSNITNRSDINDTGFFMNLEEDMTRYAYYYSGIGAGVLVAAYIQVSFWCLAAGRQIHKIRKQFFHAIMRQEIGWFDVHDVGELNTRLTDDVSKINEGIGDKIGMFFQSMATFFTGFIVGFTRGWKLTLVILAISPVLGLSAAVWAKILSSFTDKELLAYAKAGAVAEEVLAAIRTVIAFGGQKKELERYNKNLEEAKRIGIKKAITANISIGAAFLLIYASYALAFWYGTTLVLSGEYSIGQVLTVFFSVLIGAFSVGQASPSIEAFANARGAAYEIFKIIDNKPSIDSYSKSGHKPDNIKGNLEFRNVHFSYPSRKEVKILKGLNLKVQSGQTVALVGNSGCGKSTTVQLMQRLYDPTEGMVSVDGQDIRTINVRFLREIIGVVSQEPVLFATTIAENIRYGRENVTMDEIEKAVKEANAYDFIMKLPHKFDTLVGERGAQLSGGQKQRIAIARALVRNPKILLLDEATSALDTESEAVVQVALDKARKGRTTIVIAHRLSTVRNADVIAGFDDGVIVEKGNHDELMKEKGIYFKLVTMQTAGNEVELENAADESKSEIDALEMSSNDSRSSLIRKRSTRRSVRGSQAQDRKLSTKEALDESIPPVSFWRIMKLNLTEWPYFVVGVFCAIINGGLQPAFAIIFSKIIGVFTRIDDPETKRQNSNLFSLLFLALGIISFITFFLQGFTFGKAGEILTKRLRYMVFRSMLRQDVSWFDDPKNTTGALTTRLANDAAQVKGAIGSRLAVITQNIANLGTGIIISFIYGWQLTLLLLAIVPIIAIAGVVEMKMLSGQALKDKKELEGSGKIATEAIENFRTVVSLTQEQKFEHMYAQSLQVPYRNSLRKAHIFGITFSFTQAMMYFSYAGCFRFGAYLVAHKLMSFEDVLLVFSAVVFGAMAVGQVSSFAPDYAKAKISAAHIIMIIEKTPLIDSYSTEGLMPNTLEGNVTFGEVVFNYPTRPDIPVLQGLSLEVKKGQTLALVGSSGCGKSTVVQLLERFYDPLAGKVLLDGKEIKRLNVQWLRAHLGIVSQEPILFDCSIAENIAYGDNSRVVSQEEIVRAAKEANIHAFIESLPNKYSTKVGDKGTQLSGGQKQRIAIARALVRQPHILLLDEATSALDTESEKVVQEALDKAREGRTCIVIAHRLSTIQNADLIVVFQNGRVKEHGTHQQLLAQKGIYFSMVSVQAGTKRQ

Turning to `COc1cc(/C=C/C(=O)CC(=O)/C=C/c2ccc(O)c(OC)c2)ccc1O` [Curcumin], the “Sensitivity of MCF-7/ADR cells to Adr” value in the series on MCF-7/ADR cells is on record as “could not improve the sensitivity”. The Kd on P-gp [1] came to 152 µM. Moreover, on P-gp [2], the Rmax stood at 270.2 RU.
Turning to `COc1ccc2cc1Oc1ccc(cc1)C[C@H]1c3cc(c(OC)cc3CCN1C)Oc1c(O)c(OC)cc3c1[C@H](C2)N(C)CC3` [Fangchinoline], in the series on MCF-7/ADR cells, the “Sensitivity of MCF-7/ADR cells to Adr” value is recorded as “significantly increased”. The same molecule showed a Kd on P-gp [1] of 116 µM. The Rmax at P-gp [2] amounted to 24.92 RU. Also, the “Screening outcome: target compound binding to P-gp” value (“Screening outcome … to P-gp” below) on P-gp [3] was “could bind to P-gp”.
As to `COc1ccc(-c2oc3c(CC=C(C)C)c(O)cc(O)c3c(=O)c2O)cc1` [Icaritin], on P-gp [2], binding was characterised by a dissociation constant (Kd) of 2.55 µM and the Rmax was 13.86 RU. Moreover, the “Screening outcome … to P-gp” value on P-gp [3] is “could bind to P-gp”.
As to `O=C(/C=C/c1ccc(O)cc1)c1ccc(O)cc1O` [Isoliquiritigenin], the “Sensitivity of MCF-7/ADR cells to Adr” value in the series with MCF-7/ADR cells was “could not improve the sensitivity”. Further, the Kd on P-gp [1] turned out to be 255 µM. For the same molecule, the Rmax on P-gp [2] was found to be 114 RU.
Molecule `O=c1cc(-c2ccc(O)c(O)c2)oc2cc(O)cc(O)c12` [Luteolin] displayed a Kd at P-gp [1] of 51.7 µM. On P-gp [2], this molecule showed an Rmax of 47.21 RU. The “Screening outcome … to P-gp” value on P-gp [3] is “could bind to P-gp”.
As to `COc1cccc(O)c1-c1cc(=O)c2c(O)c(OC)c(OC)c(OC)c2o1` [Neobaicalein], on P-gp [4], the “Effect on ER of Rh123 / P-gp function (in words)” value is given as “significantly reduce the ER of Rh123”. Also, the “Sensitivity of MCF-7/ADR cells to Adr” value with MCF-7/ADR cells is given as “significantly increased”. For the same molecule, on P-gp [2], the Kd came to 127 µM and the Rmax was found to be 89.01 RU. In addition, the “Screening outcome … to P-gp” value on P-gp [3] is given as “could bind to P-gp”.
In the case of `C/C=C(/C)C(=O)O[C@H]1[C@@H](OC(C)=O)c2c(ccc3ccc(=O)oc23)OC1(C)C` [Praeruptorin A], on P-gp [2], the dissociation constant Kd was found to be 7.17 µM and the Rmax is 2.618 RU. For the same molecule, the “Screening outcome … to P-gp” value at P-gp [3] was “could bind to P-gp”.
As for `C/C=C(/C)C(=O)O[C@H]1c2c(ccc3ccc(=O)oc23)OC(C)(C)[C@H]1OC(=O)/C(C)=C\C` [Praeruptorin B], the “Effect on ER of Rh123 / P-gp function (in words)” value at P-gp [4] is on record as “significantly reduce the ER of Rh123”. Further, the “Sensitivity of MCF-7/ADR cells to Adr” value in the series on MCF-7/ADR cells is listed as “significantly increased”. At P-gp [2], this molecule showed a Kd of 0.542 µM and an Rmax of 3.498 RU. In addition, the “Screening outcome … to P-gp” value on P-gp [3] is listed as “could bind to P-gp”.
In the case of `COc1ccc2cc1Oc1ccc(cc1)C[C@H]1c3cc(c(OC)cc3CCN1C)Oc1c(OC)c(OC)cc3c1[C@H](C2)N(C)CC3` [Tetrandrine], the “Sensitivity of MCF-7/ADR cells to Adr” value in the series on MCF-7/ADR cells is “significantly increased”. Moreover, the affinity on P-gp [1], expressed as Kd, was 221 µM. The molecule also displayed an Rmax on P-gp [2] of 11.24 RU. The “Screening outcome … to P-gp” value at P-gp [3] is “could bind to P-gp”.
Consider `C/C=C/C[C@@H](C)C(=O)[C@H]1C(=O)N[C@@H](C(C)C)C(=O)N(C)CC(=O)N(C)[C@@H](CC(C)C)C(=O)N[C@@H](C(C)C)C(=O)N(C)[C@@H](CC(C)C)C(=O)N[C@@H](C)C(=O)N[C@H](C)C(=O)N(C)[C@@H](CC(C)C)C(=O)N(C)[C@@H](CC(C)C)C(=O)N(C)[C@@H](C(C)C)C(=O)N1C` [Valspodar, valspodar, reference compound], for which, in the series with MCF-7/ADR cells, the “Sensitivity of MCF-7/ADR cells to Adr” value is listed as “significantly increased”.

By Kd is commonly meant a measure of binding affinity in units of concentration. The low end stands for tighter binding, the high end for weaker binding.
